ChEMBL document CHEMBL1145100, “Structure-activity relationship of imidazo[1,2-a]pyridines as ligands for detecting beta-amyloid plaques in the brain” (J Med Chem, 2003)

Key:
Mus musculus [1] = assay: Biodistribution of radioactivity in normal mice (ICR) skin after 1 hour of intravenous injection of [125I]-16(IMPY); format: ADME, organism-based, Zone of skin; conditions: in vivo
How it was run: (§1)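 Male ICR mice, 2-3 months old, 20-30 g, under ether anesthesia, given 0.15 mL of 0.1% bovine serum albumin solution containing the [125I] tracer into the tail vein. Killed by cardiac excision at set times after injection. Organs removed and weighed, then gamma-counted. % dose per organ computed against diluted aliquots of the injected material.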

Mus musculus [2] = assay: Biodistribution of radioactivity in normal mice (ICR) brain after 2 minutes of intravenous injection of [125I]-16(IMPY); format: ADME, organism-based; conditions: in vivo; how it was run: as §1
Mus musculus [3] = assay: Biodistribution of radioactivity in normal mice (ICR) muscle after 6 hours of intravenous injection of [125I]-16(IMPY); format: ADME, organism-based, Muscle tissue; conditions: in vivo; how it was run: as §1
Mus musculus [4] = assay: Biodistribution of radioactivity in normal mice blood after 6 hours of intravenous injection of [125I]-16(IMPY); format: ADME, organism-based; conditions: in vivo
How it was run: (§2)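 Male ICR mice (2-3 months old, 20-30 g) under ether anesthesia; 0.15 mL of 0.1% bovine serum albumin solution containing the iodine-125 tracer injected into the tail vein. Mice killed by cardiac excision at set times. Organs removed, weighed and gamma-counted. Percent dose per organ derived against diluted aliquots of the injectate.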

Mus musculus [5] = assay: Biodistribution of radioactivity in normal mice (ICR) skin after 30 minutes of intravenous injection of [125I]-16(IMPY); format: ADME, organism-based, Zone of skin; conditions: in vivo, 0.5 h; how it was run: as §1
Mus musculus [6] = assay: Biodistribution of radioactivity in normal mice (ICR) muscle after 30 minutes of intravenous injection of [125I]-16(IMPY); format: ADME, organism-based, Muscle tissue; conditions: in vivo, 0.5 h; how it was run: as §1
Mus musculus [7] = assay: Biodistribution of radioactivity in normal mice (ICR) lung after 2 hours of intravenous injection of [125I]-16(IMPY); format: ADME, organism-based; conditions: in vivo; how it was run: as §1
Mus musculus [8] = assay: Biodistribution of radioactivity in normal mice (ICR) muscle after 2 minutes of intravenous injection of [125I]-16(IMPY); format: ADME, organism-based, Muscle tissue; conditions: in vivo; how it was run: as §1
Mus musculus [9] = assay: Biodistribution of radioactivity in normal mice (ICR) spleen after 1 hour of intravenous injection of [125I]-16(IMPY); format: ADME, organism-based; conditions: in vivo; how it was run: as §1
Mus musculus [10] = assay: Biodistribution of radioactivity in normal mice (ICR) lung after 1 hour of intravenous injection of [125I]-16(IMPY); format: ADME, organism-based; conditions: in vivo; how it was run: as §1
Mus musculus [11] = assay: Biodistribution of radioactivity in normal mice (ICR) heart after 2 hours of intravenous injection of [125I]-16(IMPY); format: ADME, organism-based; conditions: in vivo; how it was run: as §1
Mus musculus [12] = assay: Biodistribution of radioactivity in normal mice (ICR) lung after 6 hours of intravenous injection of [125I]-16(IMPY); format: ADME, organism-based; conditions: in vivo; how it was run: as §1
Mus musculus [13] = assay: Biodistribution of radioactivity in normal mice (ICR) kidney after 1 hour of intravenous injection of [125I]-16(IMPY); format: ADME, organism-based; conditions: in vivo; how it was run: as §1
Mus musculus [14] = assay: Biodistribution of radioactivity in normal mice (ICR) brain after 6 hours of intravenous injection of [125I]-16(IMPY); format: ADME, organism-based; conditions: in vivo; how it was run: as §1
Mus musculus [15] = assay: Biodistribution of radioactivity in normal mice (ICR) heart after 6 hours of intravenous injection of [125I]-16(IMPY); format: ADME, organism-based; conditions: in vivo; how it was run: as §1
Mus musculus [16] = assay: Biodistribution of radioactivity in normal mice (ICR) liver after 2 hours of intravenous injection of [125I]-16(IMPY); format: ADME, organism-based; conditions: in vivo; how it was run: as §1
Mus musculus [17] = assay: Biodistribution of radioactivity in normal mice (ICR) kidney after 30 minutes of intravenous injection of [125I]-16(IMPY); format: ADME, organism-based; conditions: in vivo, 0.5 h; how it was run: as §1
Mus musculus [18] = assay: Biodistribution of radioactivity in normal mice (ICR) skin after 2 minutes of intravenous injection of [125I]-16(IMPY); format: ADME, organism-based, Zone of skin; conditions: in vivo; how it was run: as §1
Mus musculus [19] = assay: Biodistribution of radioactivity in normal mice blood after 2 minutes of intravenous injection of [125I]-16(IMPY); format: ADME, organism-based; conditions: in vivo; how it was run: as §2
Mus musculus [20] = assay: Biodistribution of radioactivity in normal mice (ICR) skin after 2 hours of intravenous injection of [125I]-16(IMPY); format: ADME, organism-based, Zone of skin; conditions: in vivo; how it was run: as §1
Mus musculus [21] = assay: Biodistribution of radioactivity in normal mice (ICR) brain after 30 minutes of intravenous injection of [125I]-16(IMPY); format: ADME, organism-based; conditions: in vivo, 0.5 h; how it was run: as §1
Mus musculus [22] = assay: Biodistribution of radioactivity in normal mice (ICR) heart after 30 minutes of intravenous injection of [125I]-16(IMPY); format: ADME, organism-based; conditions: in vivo, 0.5 h; how it was run: as §1
Mus musculus [23] = assay: Biodistribution of radioactivity in normal mice blood after 24 hours of intravenous injection of [125I]-16(IMPY); format: ADME, organism-based; conditions: in vivo; how it was run: as §2
Mus musculus [24] = assay: Biodistribution of radioactivity in normal mice (ICR) liver after 24 hours of intravenous injection of [125I]-16(IMPY); format: ADME, organism-based; conditions: in vivo; how it was run: as §1
Mus musculus [25] = assay: Biodistribution of radioactivity in normal mice (ICR) heart after 2 minutes of intravenous injection of [125I]-16(IMPY); format: ADME, organism-based; conditions: in vivo; how it was run: as §1
Mus musculus [26] = assay: Biodistribution of radioactivity in normal mice (ICR) liver after 1 hour of intravenous injection of [125I]-16(IMPY); format: ADME, organism-based; conditions: in vivo; how it was run: as §1
Mus musculus [27] = assay: Biodistribution of radioactivity in normal mice (ICR) muscle after 24 hours of intravenous injection of [125I]-16(IMPY); format: ADME, organism-based, Muscle tissue; conditions: in vivo; how it was run: as §1

## CN(C)c1ccc(-c2cn3cc(I)ccc3n2)cc1
Mus musculus [1]
  Dose/organ: 4.28%
Mus musculus [2]
  Dose/organ: 2.88%
Mus musculus [3]
  Dose/organ: 1.46%
Mus musculus [4]
  Dose/organ: 1.4%
Mus musculus [5]
  Dose/organ: 4.69%
Mus musculus [6]
  Dose/organ: 6.08%
Mus musculus [7]
  Dose/organ: 0.2%
Mus musculus [8]
  Dose/organ: 13.8%
Mus musculus [9]
  Dose/organ: 0.08%
Mus musculus [10]
  Dose/organ: 0.34%
Mus musculus [11]
  Dose/organ: 0.08%
Mus musculus [12]
  Dose/organ: 0.12%
Mus musculus [13]
  Dose/organ: 1.17%
Mus musculus [14]
  Dose/organ: 0.06%
Mus musculus [15]
  Dose/organ: 0.04%
Mus musculus [16]
  Dose/organ: 2.9%
Mus musculus [17]
  Dose/organ: 1.51%
Mus musculus [18]
  Dose/organ: 5.72%
Mus musculus [19]
  Dose/organ: 6.41%
Mus musculus [20]
  Dose/organ: 3.14%
Mus musculus [21]
  Dose/organ: 0.26%
Mus musculus [22]
  Dose/organ: 0.16%
Mus musculus [23]
  Dose/organ: 0.18%
Mus musculus [24]
  Dose/organ: 0.61%
Mus musculus [25]
  Dose/organ: 0.79%
Mus musculus [26]
  Dose/organ: 5.88%
Mus musculus [27]
  Dose/organ: 0.27%
